# Data as given in ChEMBL document CHEMBL1123247, “Nucleoside conjugates. 7. Synthesis and antitumor activity of 1-beta-D-arabinofuranosylcytosine conjugates of ether lipids” (J Med Chem, 1986).
# Columns and labels:
# AMML = test: Compound was tested for the inhibition of AMML (acute myelomonocytic leukemia); assay type: functional, cell-based; conditions: Homo sapiens
# How it was run: (§1)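 Human leukemia and solid tumor cells in culture were exposed to compound for 48 h. Viability was scored by trypan blue dye exclusion. IC50 (50% inhibition) was estimated from response curves of three separate experiments.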
# CML/BC = test: Compound was tested for the inhibition of CML/BC(chronic myeloid leukemia, blast crisis); assay type: functional, cell-based; conditions: Homo sapiens; how it was run: as §1
# Glioblastoma cell line = test: Compound was tested for the inhibition of glioblastoma; assay type: functional, cell-based; conditions: Homo sapiens; how it was run: as §1
# HL-60 = test: Compound was tested for the inhibition of human HL60 Leukemia; assay type: functional, cell-based; how it was run: as §1
# L1210 [1] = test: Antitumor activity was determined against the ip implanted L1210 leukemia in mice by percent median survival rate (treated/control) at 300 mg/kg (treatment of 1qd schedule) dosage; 9.5/8.0; assay type: functional, Mus musculus; conditions: route intraperitoneal
# How it was run: (§2)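 DBA/2J mice, 23-28 g, in groups of 6, were inoculated ip with 1×10^6 L1210 cells on day 0. Dosing was ip starting 24 h later on the stated daily schedules. Conjugates were given as sonicated solutions and reference prodrugs as suspensions in 0.9% NaCl with 0.5% Tween-80. Mice were observed daily until death or 45 days. Median survival T/C was calculated from survivors per NCI protocols.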
# L1210 [2] = test: Antitumor activity was determined against the ip implanted L1210 leukemia in mice by range in survival days at 300 mg/kg (treatment of 1qd schedule) dosage; Range is 9-10; assay type: functional, Mus musculus; conditions: route intraperitoneal; how it was run: as §2
# L1210 [3] = test: Antitumor activity was determined against the ip implanted L1210 leukemia in mice by range in survival days at 80 mg/kg (treatment of 1-5qd schedule) dosage; Range is 17-18; assay type: functional, Mus musculus; conditions: route intraperitoneal; how it was run: as §2
# L1210 [4] = test: Antitumor activity against the ip implanted L1210 leukemia in mice expressed as optimal dose (1-5qd treatment schedule) required to produce greatest increase in life span was determined; assay type: functional, Mus musculus
# How it was run: (§3)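 DBA/2J mice, groups of 6 (23-28 g), were inoculated ip with 1 × 10^6 L1210 cells on day 0. Dosing was ip from 24 h, in 0.9% NaCl with 0.5% Tween-80 (sonicated solution or suspension). Mice were observed daily until death or day 45. Median survival T/C followed NCI protocols, and ILS = (T/C − 1) × 100. Active range means doses giving ILS ≥25%; optimal dose means greatest ILS.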
# L1210 [5] = test: Antitumor activity against the ip implanted L1210 leukemia in mice expressed as optimal dose (1 qd treatment schedule) required to produce greatest increase in life span was determined; assay type: functional, Mus musculus; how it was run: as §3
# L1210 [6] = test: Antitumor activity was determined against the ip implanted L1210 leukemia in mice by change in […] at 80 mg/kg (treatment of 1-5qd schedule) dosage; assay type: functional, Mus musculus; conditions: route intraperitoneal
# How it was run: (§4)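 DBA/2J mice, 6 per group (wt 23-28 g), inoculated ip with 1×10^6 L1210 cells on day 0. Treatment was given ip in 0.9% NaCl with 0.5% Tween-80, starting 24 h later. Weight change was taken on day 8. Mice were observed daily until death or 45 days. Median survival T/C and %ILS = (T/C − 1) × 100 came from survivors per NCI protocols, and 45-day survivors were counted.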
# L1210 [7] = test: Antitumor activity was determined against the ip implanted L1210 leukemia in mice by change in […] at 300 mg/kg (treatment of 1qd schedule) dosage; assay type: functional, Mus musculus; conditions: route intraperitoneal; how it was run: as §4
# L1210 [8] = test: Antitumor activity was determined against the ip implanted L1210 leukemia in mice by 45-day survivors in mice at 300 mg/kg (treatment of 1qd schedule) dosage; assay type: functional, Mus musculus; conditions: route intraperitoneal
# How it was run: (§5)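 DBA/2J mice in groups of 6 (wt 23-28 g) were inoculated ip with 1×10^6 L1210 cells on day 0. Dosing was ip from 24 h, in 0.9% NaCl with 0.5% Tween-80 (conjugates sonicated), across a range of doses. Mice were observed daily until death or 45 days. Median T/C was computed from survivors per NCI protocols, and ILS = (T/C − 1)×100.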
# L1210 [9] = test: Antitumor activity was determined against the ip implanted L1210 leukemia in mice by 45-day survivors in mice at 80 mg/kg (treatment of 1-5qd schedule) dosage; assay type: functional, Mus musculus; conditions: route intraperitoneal; how it was run: as §5
# L1210 [10] = test: Antitumor activity was determined against the ip implanted L1210 leukemia in mice by percent increase in life span at 80 mg/kg (treatment of 1-5qd schedule) dosage; assay type: functional, Mus musculus; conditions: route intraperitoneal; how it was run: as §5
# L1210 [11] = test: Antitumor activity was determined against the ip implanted L1210 leukemia in mice by percent median survival rate (treated/control) at 80 mg/kg (treatment of 1-5qd schedule) dosage; 18.0/7.0; assay type: functional, Mus musculus; conditions: route intraperitoneal; how it was run: as §2
# L1210 [12] = test: Antitumor activity was determined against the ip implanted L1210 leukemia in mice by percent increase in life span at 300 mg/kg (treatment of 1qd schedule) dosage; assay type: functional, Mus musculus; conditions: route intraperitoneal; how it was run: as §5
# NSCLC = test: Compound was tested for the inhibition of non- small cell lung cancer; assay type: functional, cell-based; conditions: Homo sapiens; how it was run: as §1
# P388 [13] = test: Antitumor activity was determined against the ip implanted P388 leukemia in mice by percent increase in life span at 60 mg/kg (1-5qd treatment schedule) dosage; assay type: functional, Mus musculus; conditions: route intraperitoneal
# How it was run: (§6)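 DBA/2J mice, 23-33 g, in groups of 6, were inoculated ip with 1×10^6 P388 cells on day 0. Dosing was ip from 24 h on the stated schedules, in 0.9% NaCl with 0.5% Tween-80 (sonicated solution or suspension). Survival was followed daily until death or 45 days. Median T/C was calculated from survivors per NCI protocols, with ILS = (T/C − 1) × 100.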
# P388 [14] = test: Antitumor activity was determined against the ip implanted P388 leukemia in mice by percent median survival rate (treated/control) at 300 mg/kg (1 qd treatment schedule) dosage; 12.5/11.0; assay type: functional, Mus musculus; conditions: route intraperitoneal
# P388 [15] = test: Antitumor activity was determined against the ip implanted P388 leukemia in mice by 45-day survivors in mice at 300 mg/kg (1 qd treatment schedule) dosage; assay type: functional, Mus musculus; conditions: route intraperitoneal; how it was run: as §6
# P388 [16] = test: Antitumor activity was determined against the ip implanted P388 leukemia in mice by 45-day survivors in mice at 60 mg/kg (1-5qd treatment schedule) dosage; assay type: functional, Mus musculus; conditions: route intraperitoneal; how it was run: as §6
# P388 [17] = test: Antitumor activity was determined against the ip implanted P388 leukemia in mice by percent median survival rate (treated/control) at 60 mg/kg (1-5qd treatment schedule) dosage; 21.0/12.0; assay type: functional, Mus musculus; conditions: route intraperitoneal
# P388 [18] = test: Antitumor activity against ip implanted P388 leukemia in mice expressed as active dose range (1-5qd treatment schedule) required to produce increase in life span by >25% was determined; Range is 60-80; assay type: functional, Mus musculus
# How it was run: (§7)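 P388 leukemia: 1 × 10^6 cells were given ip on day 0 to DBA/2J mice, groups of 6 (23-33 g). Treatment was ip from 24 h after inoculation, vehicle 0.9% NaCl with 0.5% Tween-80. Mice were observed daily until death or 45 days. Median survival T/C was calculated from survivors per NCI protocols, and ILS = (T/C − 1) × 100. Active range means doses giving ILS ≥25%; optimal dose means greatest ILS.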
# P388 [19] = test: Antitumor activity was determined against the ip implanted P388 leukemia in mice by range in survival days at 60 mg/kg (1-5qd treatment schedule) dosage; Range is 18-21; assay type: functional, Mus musculus; conditions: route intraperitoneal
# P388 [20] = test: Antitumor activity was determined against the ip implanted P388 leukemia in mice by change in […] at 300 mg/kg (1 qd treatment schedule) dosage; assay type: functional, Mus musculus; conditions: route intraperitoneal
# How it was run: (§8)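 P388 leukemia, 1×10^6 cells implanted ip on day 0 into DBA/2J mice, groups of 6 (wt 23-33 g). Dosing ip started 24 h post-inoculation, vehicle 0.9% NaCl containing 0.5% Tween-80. Animals were observed daily until death or 45 days. Outputs were weight change, median survival T/C from survivors per NCI protocols, and %ILS = (T/C − 1) × 100.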
# P388 [21] = test: Antitumor activity was determined against the ip implanted P388 leukemia in mice by change in […] at 60 mg/kg (1-5qd treatment schedule) dosage; assay type: functional, Mus musculus; conditions: route intraperitoneal; how it was run: as §8
# P388 [22] = test: Antitumor activity was determined against the ip implanted P388 leukemia in mice by range in survival days at 300 mg/kg (1 qd treatment schedule) dosage; Range is 3-18; assay type: functional, Mus musculus; conditions: route intraperitoneal
# P388 [23] = test: Antitumor activity was determined against the ip implanted P388 leukemia in mice by percent increase in life span at 300 mg/kg (1 qd treatment schedule) dosage; assay type: functional, Mus musculus; conditions: route intraperitoneal; how it was run: as §6
# P388 [24] = test: Antitumor activity against the ip implanted P388 leukemia in mice expressed as optimal dose (1-5qd treatment schedule) required to produce greatest increase in life span was determined; assay type: functional, Mus musculus; design: unit: mg/kg; how it was run: as §7
# P388 [25] = test: Antitumor activity against the ip implanted P388 leukemia in mice expressed as optimal dose (1 qd treatment schedule) required to produce greatest increase in life span was determined; assay type: functional, Mus musculus; how it was run: as §7
# [26] = test system: Small cell lung cancer cell line; test: Compound was tested for the inhibition of small cell lung cancer; assay type: functional, cell-based; conditions: Homo sapiens; how it was run: as §1
# L1210 [27] = test: Antitumor activity against ip implanted L1210 leukemia in mice expressed as active dose range (1-5qd treatment schedule) required to produce increase in life span by >25% was determined; Range is 10-120
structure (smiles),measurement,setting,value
CCCCCCCCCCCCCCCCCCOCC(COP(=O)(O)OP(=O)(O)OC[C@H]1O[C@@H](n2ccc(N)nc2=O)[C@@H](O)[C@@H]1O)OC (mixture of isomers),IC50,AMML,2.3 µM
same,IC50,CML/BC,1.2 µM
same,IC50,Glioblastoma cell line,47 µM
same,IC50,HL-60,13 µM
same,median survival time,L1210 [1],9.5 days
same,Range,L1210 [2],9
same,Range,L1210 [3],17
same,Optimal dose,L1210 [4],80 mg
same,Optimal dose,L1210 [5],300 mg/kg/day
same,Weight change,L1210 [6],-1.53 g mouse-1
same,Weight change,L1210 [7],2.58 g mouse-1
same,Survivors,L1210 [8],0
same,Survivors,L1210 [9],0
same,ILS,L1210 [10],157
same,T/C,L1210 [11],18%
same,ILS,L1210 [12],12
same,IC50,NSCLC,38 µM
same,ILS,P388 [13],75
same,T/C,P388 [14],12.5%
same,Survivors,P388 [15],0
same,Survivors,P388 [16],0
same,T/C,P388 [17],21%
same,Active dose range,P388 [18],60 mg/kg/day
same,Range,P388 [19],18
same,Weight change,P388 [20],0.38 g mouse-1
same,Weight change,P388 [21],0.04 g mouse-1
same,Range,P388 [22],3
same,ILS,P388 [23],14
same,Optimal dose,P388 [24],60 mg
same,Optimal dose,P388 [25],300 mg
same,IC50,[26],> 100 µM
same,Active dose range,L1210 [27],10 mg/kg/day
